The source of these data is ChEMBL document CHEMBL2029317, “(Z)-2-(2-bromophenyl)-3-{[4-(1-methyl-piperazine)amino]phenyl}acrylonitrile (DG172): an orally bioavailable PPARβ/δ-selective ligand with inverse agonistic properties” (J Med Chem, 2012).

pIC50: −log10 of the molar value. Activity calls are given as the source filed them. The rule behind the calls is not given here.

The target of data set [1] is T1, Peroxisome proliferator-activated receptor gamma (Mus musculus) (UniProt P37238).
T1 sequence (whole entry): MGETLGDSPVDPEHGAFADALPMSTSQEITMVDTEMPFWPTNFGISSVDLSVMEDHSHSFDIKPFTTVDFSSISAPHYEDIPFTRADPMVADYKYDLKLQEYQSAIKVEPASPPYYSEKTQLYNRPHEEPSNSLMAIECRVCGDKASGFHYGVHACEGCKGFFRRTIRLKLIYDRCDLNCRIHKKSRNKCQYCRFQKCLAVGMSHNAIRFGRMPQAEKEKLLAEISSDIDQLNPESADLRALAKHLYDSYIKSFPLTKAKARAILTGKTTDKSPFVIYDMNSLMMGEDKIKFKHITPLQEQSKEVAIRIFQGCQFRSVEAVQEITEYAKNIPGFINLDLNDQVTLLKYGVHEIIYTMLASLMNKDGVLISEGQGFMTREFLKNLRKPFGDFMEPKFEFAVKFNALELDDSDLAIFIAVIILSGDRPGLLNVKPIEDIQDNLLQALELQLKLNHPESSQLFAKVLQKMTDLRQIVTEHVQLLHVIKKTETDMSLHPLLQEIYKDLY
Nature of the data set: Antagonist activity at PPARgamma in mouse NIH3T3 cells coexpressing LexA assessed as decrease in GW1929-induced transcriptional activation at 1 uM after 48 hrs by luciferase reporter gene assay relative to control. The data set is classed as functional, cell-based. Put shortly:
(§1)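 NIH3T3 cells were transfected with LexA-PPARα, -PPARβ/δ or -PPARγ fusion plasmids plus the 7L-TATAi luciferase reporter. From 4 h post-transfection, cells received inhibitory ligand (1 μM) for 48 h. Agonists followed: GW7647 300 nM (PPARα), L165,041 1 μM (PPARβ/δ) or GW1929 300 nM (PPARγ), or agonist solvent. Induction is luciferase activity with agonist relative to solvent; triplicates with t test.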
(A reporter such as luciferase makes a cellular process visible.)

Data set [2] can be described thus: Volume of distribution at steady state in CD1 mouse at 1 mg/kg, iv. The following applies: in vivo, read-out: Vdss. Type of data set: ADME, organism-based. On the set-up: dose 1 mg/kg, route intravenous. Put shortly:
(§2)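 Male CD-1 mice dosed iv by tail vein (1 mg/kg) or po by gastric gavage (5 mg/kg). Vehicle was DMSO/Solutol HS 15/PBS pH 7.4 (5/5/90, v/v/v). Blood was taken at eight time points from 10 min to 12 h, by parallel sampling of three mice per point. Plasma was acetonitrile-precipitated and analysed by HPLC-MS/MS, and basic PK parameters were derived.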

The target in data set [3] is T2, Peroxisome proliferator-activated receptor delta (Mus musculus, UniProt P35396).
T2 sequence (P35396 whole entry): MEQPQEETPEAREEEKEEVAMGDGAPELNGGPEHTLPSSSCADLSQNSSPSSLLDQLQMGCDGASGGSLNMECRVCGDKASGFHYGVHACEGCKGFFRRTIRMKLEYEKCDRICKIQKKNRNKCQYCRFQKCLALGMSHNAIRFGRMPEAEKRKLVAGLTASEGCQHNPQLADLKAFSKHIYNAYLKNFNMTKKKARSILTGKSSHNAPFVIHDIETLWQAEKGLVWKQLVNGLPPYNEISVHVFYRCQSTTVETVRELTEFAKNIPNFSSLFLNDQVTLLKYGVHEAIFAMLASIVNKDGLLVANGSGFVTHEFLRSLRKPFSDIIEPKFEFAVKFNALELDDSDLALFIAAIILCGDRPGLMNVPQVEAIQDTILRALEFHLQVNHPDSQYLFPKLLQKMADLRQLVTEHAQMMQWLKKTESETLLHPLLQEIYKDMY
In words: Inverse agonist activity at PPARbeta/delta in mouse C2C12 cells assessed as inhibition of Angptl4 expression after 24 hrs by RT-qPCR analysis. The data set is classed as functional, cell-based.

A short description of data set [4]: Clearance in CD1 mouse at 1 mg/kg, iv. The data set is classed as ADME, organism-based. Also on record: dose 1 mg/kg, route intravenous. The following applies: in vivo. The method in brief: as §2
Data set [5] addresses T3, Peroxisome proliferator-activated receptor alpha (Mus musculus) (UniProt P23204).
T3 sequence (whole entry): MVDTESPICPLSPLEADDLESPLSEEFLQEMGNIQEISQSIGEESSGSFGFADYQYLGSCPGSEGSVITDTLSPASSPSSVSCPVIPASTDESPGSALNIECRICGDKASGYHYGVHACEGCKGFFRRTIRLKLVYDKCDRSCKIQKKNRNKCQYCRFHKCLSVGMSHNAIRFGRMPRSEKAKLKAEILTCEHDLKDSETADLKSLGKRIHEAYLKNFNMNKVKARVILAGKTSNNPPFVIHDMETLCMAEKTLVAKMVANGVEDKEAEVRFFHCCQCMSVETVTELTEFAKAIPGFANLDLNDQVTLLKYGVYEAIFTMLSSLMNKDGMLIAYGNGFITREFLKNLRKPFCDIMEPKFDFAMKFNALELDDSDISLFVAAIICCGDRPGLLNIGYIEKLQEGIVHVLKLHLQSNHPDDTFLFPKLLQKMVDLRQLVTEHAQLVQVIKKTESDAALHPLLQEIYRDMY
Nature of the data set: Antagonist activity at PPARalpha in mouse NIH3T3 cells coexpressing LexA assessed as decrease in GW7647-induced transcriptional activation at 1 uM after 48 hrs by luciferase reporter gene assay relative to control. Type of data set: functional, cell-based. The method in brief: as §1

The target in data set [6] is T2, Peroxisome proliferator-activated receptor delta. In words: Displacement of fluormone Pan-PPAR Green from mouse recombinant GST-tagged PPARbeta/delta LBD after 60 mins by TR-FRET assay. A general note: Time-resolved FRET reads energy transfer from a long-lived donor to a nearby acceptor.
Data set [7] has as its target T4, Peroxisome proliferator-activated receptor delta (Mus musculus) (UniProt P35396).
T4 sequence (whole entry): T2 sequence (P35396 whole entry)
In words: Displacement of fluormone Pan-PPAR Green from mouse recombinant GST-tagged PPARbeta/delta LBD at 1 uM after 60 mins by TR-FRET assay. The method in brief:
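Competitive binding by LanthaScreen TR-FRET: recombinant GST-PPARβ/δ LBD, detected through a terbium-labelled anti-GST antibody, was incubated with Fluormone Pan-PPAR Green. Compound was tested at 1 μM. Read-out is the 520 nm/495 nm emission ratio after terbium excitation, as averages of triplicates ± SD.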

Data set [8] has as its target T5, Peroxisome proliferator-activated receptor gamma (Homo sapiens) (UniProt P37231).
T5 sequence (whole entry): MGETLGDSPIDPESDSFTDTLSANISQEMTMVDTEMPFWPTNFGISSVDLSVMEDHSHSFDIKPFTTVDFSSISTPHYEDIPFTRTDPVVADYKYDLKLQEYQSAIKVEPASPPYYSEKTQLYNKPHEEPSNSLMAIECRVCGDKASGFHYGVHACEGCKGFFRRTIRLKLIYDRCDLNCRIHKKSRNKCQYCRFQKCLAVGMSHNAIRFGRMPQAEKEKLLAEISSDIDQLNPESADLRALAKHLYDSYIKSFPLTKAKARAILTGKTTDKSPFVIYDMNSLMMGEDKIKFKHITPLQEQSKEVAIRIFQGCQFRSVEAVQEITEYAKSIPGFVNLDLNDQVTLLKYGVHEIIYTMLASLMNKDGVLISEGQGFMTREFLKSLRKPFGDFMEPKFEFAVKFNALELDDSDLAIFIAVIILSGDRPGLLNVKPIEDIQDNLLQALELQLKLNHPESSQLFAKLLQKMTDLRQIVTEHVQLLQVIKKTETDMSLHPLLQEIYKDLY
In words: Displacement of fluormone Pan-PPAR Green from PPARgamma at 100 to 1000 nM after 60 mins by TR-FRET assay.

With `CN(C)c1ccc(/C=C(\C#N)c2ccccc2Cl)cc1`, the result in data set [1], in data set [5] and in data set [8] was inactive. In addition, the Vd in data set [2] came out at 6.2 L/kg. Further, the results for the pIC50 in data set [3] and in data set [6] were 7.28 and 6.74, respectively. Also, the clearance (usually a measure of how efficiently the substance is removed, as volume per time) in data set [4] is 176 mL/min/kg. Moreover, the result in data set [7] was Active.

Take `CN1CCN(c2ccc(/C=C(\C#N)c3ccccc3Br)cc2)CC1`: the result in data set [1], in data set [5] and in data set [8] was inactive. Further, in data set [2], the Vd came to 12.5 L/kg. The pIC50 (commonly −log10 of the IC50, conventionally taken in molar units) in data set [3] is 8.02; in data set [6], 7.57. The clearance in data set [4] was 121 mL/min/kg. Further, the result in data set [7] was Active.
